{"source": "ChEMBL document CHEMBL2434893", "about": "“Synthesis, DNA binding and anti-leukemic activity of an aminoacyl nucleolipid” (Bioorg Med Chem Lett, 2013)", "assay_type_in_all_cases": "functional", "key": {"[1]": {"test_system": "OVCAR-3", "assay": "Cytotoxicity against human OVCAR3 cells assessed as cell growth at 10 uM after 48 hrs by SRB assay relative to control", "details": "OVCAR-3, 48 h, read-out: Activity", "method_in_brief": "(§1)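 NCI Developmental Therapeutics Program 60-cell-line screen at a single dose of 10 μM. Cells incubated with compound for 48 h at 37 °C before viability determination.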"}, "[2]": {"test_system": "M14", "assay": "Cytotoxicity against human M14 cells assessed as cell growth at 10 uM after 48 hrs by SRB assay relative to control", "details": "M14, 48 h, read-out: Activity", "method_in_brief": "as §1"}, "[3]": {"test_system": "SF-268", "assay": "Cytotoxicity against human SF268 cells assessed as cell growth at 10 uM after 48 hrs by SRB assay relative to control", "details": "SF-268, 48 h, read-out: Activity", "method_in_brief": "as §1"}, "[4]": {"test_system": "NCI-H460", "assay": "Cytotoxicity against human NCI-H460 cells assessed as cell growth at 10 uM after 48 hrs by SRB assay relative to control", "details": "NCI-H460, 48 h, read-out: Activity", "method_in_brief": "as §1"}, "[5]": {"test_system": "SK-MEL-5", "assay": "Cytotoxicity against human SK-MEL-5 cells assessed as cell growth at 10 uM after 48 hrs by SRB assay relative to control", "details": "SK-MEL-5, 48 h, read-out: Activity", "method_in_brief": "as §1"}, "[6]": {"test_system": "LOX IMVI", "assay": "Cytotoxicity against human LOXIMVI cells assessed as cell growth at 10 uM after 48 hrs by SRB assay relative to control", "details": "read-out: Activity", "method_in_brief": "as §1"}}}
{"smiles": "CCCCCCCCCCCCCCCC(=O)O[C@@H]1[C@H](OC(=O)CCCCCCCCCCCCCCC)[C@@H](C(=O)N[C@@H](CCCCN)C(=O)OC)O[C@H]1n1cnc2c(=O)[nH]c(NC(=O)C(C)C)nc21.Cl", "values": [{"measurement": "growth at 10 µM", "setting": "[1]", "result": 105, "unit": "%"}, {"measurement": "growth at 10 µM", "setting": "[2]", "result": 93.7, "unit": "%"}, {"measurement": "growth at 10 µM", "setting": "[3]", "result": 97.1, "unit": "%"}, {"measurement": "growth at 10 µM", "setting": "[4]", "result": 101, "unit": "%"}, {"measurement": "growth at 10 µM", "setting": "[5]", "result": 101, "unit": "%"}, {"measurement": "growth at 10 µM", "setting": "[6]", "result": 93.5, "unit": "%"}]}
